Entries after “also recorded” stand apart in the source; their conditions may differ. Where a SMILES comes first, the peptide text is derived from it.
Tests used:
[1] = target: T1, recombinant human (rh) ECE-1 (Homo sapiens, UniProt P42892); test: Peptide degradation by rhECE-1; assay type: biochemical; conditions: for Degradation of peptide by 83 nM rhECE-1 at pH 5.5 or 7.4: 50 mM MES-KOH pH 5.5 or 50 mM Tris-HCl pH 7.4, up to 480 min
T1 sequence (P42892 1-770): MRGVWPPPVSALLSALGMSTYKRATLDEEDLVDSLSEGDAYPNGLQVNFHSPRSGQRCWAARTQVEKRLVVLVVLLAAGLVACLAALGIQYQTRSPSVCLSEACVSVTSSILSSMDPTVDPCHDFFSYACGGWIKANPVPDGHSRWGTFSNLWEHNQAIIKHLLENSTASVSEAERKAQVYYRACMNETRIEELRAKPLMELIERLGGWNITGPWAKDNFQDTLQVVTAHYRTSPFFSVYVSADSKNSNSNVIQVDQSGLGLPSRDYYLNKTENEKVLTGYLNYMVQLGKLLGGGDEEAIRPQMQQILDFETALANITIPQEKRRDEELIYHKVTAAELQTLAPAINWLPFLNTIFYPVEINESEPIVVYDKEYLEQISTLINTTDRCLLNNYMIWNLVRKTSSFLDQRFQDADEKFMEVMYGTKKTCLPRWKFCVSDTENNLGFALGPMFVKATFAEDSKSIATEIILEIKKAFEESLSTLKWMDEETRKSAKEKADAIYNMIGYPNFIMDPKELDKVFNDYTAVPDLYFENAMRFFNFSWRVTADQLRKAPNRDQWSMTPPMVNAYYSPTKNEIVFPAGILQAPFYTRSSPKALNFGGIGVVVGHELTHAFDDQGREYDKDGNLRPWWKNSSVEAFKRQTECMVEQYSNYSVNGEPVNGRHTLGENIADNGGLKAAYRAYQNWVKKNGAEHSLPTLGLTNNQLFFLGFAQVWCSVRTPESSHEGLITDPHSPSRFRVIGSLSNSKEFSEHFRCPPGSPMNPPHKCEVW
Method in brief: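 Where used, the ECE-1 inhibitor (100 μM) was preincubated with enzyme on ice for 30 min at matching pH before substrate was added. Products were resolved by reversed-phase HPLC and identified by MALDI TOF/TOF mass spectrometry.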

HEK-CLR-RAMP1 cells [2] = test: Endocytosis and degradation of internalized 125I-His8-CGRP; assay type: cell-based, human; conditions: 30 min after internalization; SM-19712 10 μM, bafilomycin A1 0.15 or 1 μM
[3] = system: HEK-CLR-RAMP1+βARR2-GFP cells; test: Trafficking and colocalization of β-arrestin2-GFP and CLR/RAMP1; assay type: cell-based, human; conditions: recovery up to 4 h in CGRP-free medium
Method in brief: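 HEK-CLR-RAMP1 cells transiently transfected with β-arrestin2-GFP had surface CLR (HA11) and RAMP1 (Myc) labelled. Cells were given CGRP (2 min to 1 h), washed, and recovered in CGRP-free medium for 1–4 h. SM-19712 10 μM, bafilomycin A1 0.15 or 1 μM, or DMSO was preincubated 20–60 min and kept throughout. After PFA fixation and confocal imaging, β-arrestin2/CLR endosomal colocalization coefficient was measured at 4 h recovery.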

HEK cells = test: BK-induced Ca2+ signaling, desensitization and resensitization; assay type: cell-based, human; conditions: SM-19712 10 μM; for Effect on response to a single BK challenge ([Ca2+]i): BK 100 nM, thiorphan 1 μM, phosphoramidon 1 μM
Method in brief: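 HEK cells with native B2R were loaded with Fura-2AM and [Ca2+]i read at 37°C, on coverslips or in suspension. Cells were preincubated with BK 100 nM or vehicle (10 min, 37°C), washed, recovered 0–120 min, then rechallenged with BK 100 nM. SM-19712 10 μM, bafilomycin A1 0.15 or 1 μM, or DMSO was preincubated 20–60 min and kept in buffers throughout.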

CLR/RAMP1 = CLR/RAMP1 (Rattus norvegicus, UniProt Q63118+Q9JJ74); test: pH dependency of 125I-CGRP binding to CLR/RAMP1 membranes; conditions: pH 5.5, relative to pH 7.5 (100%)
HEK-CLR-RAMP1 cells [4] = test: CGRP-induced Ca2+ signaling, desensitization and resensitization; assay type: cell-based, human
Method in brief: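 HEK-CLR-RAMP1 cells were loaded with Fura-2AM; [Ca2+]i read at 37°C. Single challenge used CGRP 30 nM. For desensitization/resensitization: CGRP 100 nM or vehicle (1 h, 37°C), wash, 0–6 h recovery, CGRP 30 nM rechallenge. Variants: SM-19712 10 μM (20–60 min preincubation, kept throughout); ECE-1 or non-targeting siRNA pools, 72 h; transient ECE-1a-d-GFP. Response given as % of vehicle-treated cells, n ≥ 3.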

SK-N-MC cells = test: CGRP-induced Ca2+ signaling, desensitization and resensitization; assay type: cell-based, human; conditions: challenge 100 nM
Method in brief: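 SK-N-MC cells (endogenous CLR/RAMP1) were loaded with Fura-2AM for [Ca2+]i at 37°C. Single challenge used CGRP 100 nM. Desensitization: CGRP 100 nM or vehicle (1 h, 37°C), wash, CGRP-free recovery (4 h for resensitization), then CGRP 100 nM rechallenge. SM-19712 10 μM or DMSO was preincubated 20–60 min and kept throughout. Response was expressed as % of vehicle-treated cells.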

[5] = system: HEK-CLR-RAMP1 cells expressing ECE-1c-HSV; test: Cell surface ECE-1c-HSV by flow cytometry; assay type: cell-based, human; conditions: CGRP 100 nM, 30 min, 37°C
Method in brief: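 HEK-CLR-RAMP1 cells transiently expressing ECE-1c-HSV were bound with goat anti-HSV (1 h, 4°C), washed, and exposed to CGRP 100 nM or vehicle (30 min, 37°C). They were then stained with FITC anti-goat (1:200, 1 h, 4°C) and analysed by flow cytometry. Secondary-only background was subtracted; surface signal was expressed relative to 4°C cells (100%).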

rhECE-1 = test: rhECE-1; conditions: human, 37°C, up to 720 min
HEK-AT1AR cells = test: Resensitization of ATII-induced Ca2+ signaling; assay type: cell-based, human; conditions: ATII 100 nM 1 h 37°C, wash, 2 h recovery, challenge 100 nM; unpublished data; mean ± SE
Method in brief: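 HEK-AT1AR cells were exposed to ATII (100 nM) or vehicle for 1 h at 37°C, washed, and allowed to recover in agonist-free medium at 37°C. They were then rechallenged with ATII (100 nM) while [Ca2+]i was measured. The [Ca2+]i change is expressed as % of the vehicle-pretreated response. Inhibitor (10 μM) or DMSO was preincubated 20–60 min and kept in buffers throughout. Mean ± SE, n ≥ 3.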

[6] = peptide 250 μM, rhECE-1 83 nM, 37°C, HPLC

Chain of CLR/RAMP1 (Q63118 24-464): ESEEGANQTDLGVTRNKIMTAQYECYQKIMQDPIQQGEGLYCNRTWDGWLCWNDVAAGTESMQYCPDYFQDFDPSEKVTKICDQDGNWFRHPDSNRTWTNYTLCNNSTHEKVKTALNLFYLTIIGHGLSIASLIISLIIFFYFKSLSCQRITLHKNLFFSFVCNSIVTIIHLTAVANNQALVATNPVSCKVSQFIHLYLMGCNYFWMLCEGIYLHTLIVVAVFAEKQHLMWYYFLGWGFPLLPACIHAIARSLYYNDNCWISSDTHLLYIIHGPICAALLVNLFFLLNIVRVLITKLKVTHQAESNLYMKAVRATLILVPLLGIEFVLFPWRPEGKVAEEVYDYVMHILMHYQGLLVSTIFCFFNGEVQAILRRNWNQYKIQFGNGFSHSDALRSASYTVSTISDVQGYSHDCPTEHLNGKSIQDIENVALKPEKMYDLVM
Chain of CLR/RAMP1 (Q9JJ74 27-148): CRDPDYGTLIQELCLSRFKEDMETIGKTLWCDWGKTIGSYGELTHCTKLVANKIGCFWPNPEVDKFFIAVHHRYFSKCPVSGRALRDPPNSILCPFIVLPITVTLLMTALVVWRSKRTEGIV

## NC(N)=NCCC[C@H](NC(=O)[C@H](Cc1ccccc1)NC(=O)[C@@H]1CCCN1C(=O)[C@H](CO)NC(=O)[C@H](Cc1ccccc1)NC(=O)CNC(=O)[C@@H]1CCCN1C(=O)[C@@H]1CCCN1C(=O)[C@@H](N)CCCN=C(N)N)C(=O)O [BK, bradykinin] (H-RPPGFSPFR-OH)
[1]; [6]
  Degradation of peptide by 83 nM rhECE-1 at pH 5.5 or 7.4: degraded BK at pH 5.5 and 7.4
[1]; rhECE-1 83 nM, pH 5.5 versus pH 7.4, 37°C, HPLC
  pH dependence of the rate of degradation by rhECE-1: faster at pH 5.5

## CO/C1=C\C(C)=C\[C@@H](C)[C@@H](O)[C@@H](C)C/C(C)=C/C=C/[C@H](OC)[C@@H]([C@@H](C)[C@@H](O)[C@H](C)[C@@]2(O)C[C@@H](O)[C@H](C)[C@@H](C(C)C)O2)OC1=O [bafilomycin A1]
HEK-CLR-RAMP1 cells [2]
  Effect on degradation of internalized 125I-His8-CGRP: prevented degradation
[3]
  Effect on localization of CLR (RAMP1) and β-arrestin2 during recovery: caused retention of CLR, RAMP1, and β-arrestin2 in endosomes for up to 4 h recovery
HEK cells; bafilomycin A1 0.15 or 1 μM
  Effect on desensitization of BK-induced Ca2+ signaling: had no effect
HEK cells; bafilomycin A1 0.15 or 1 μM, 0–120 min recovery
  Effect on resensitization of BK-induced Ca2+ signaling: had no effect

## CC(C)C[C@H](NP(=O)(O)O[C@@H]1O[C@@H](C)[C@H](O)[C@@H](O)[C@H]1O)C(=O)N[C@@H](Cc1c[nH]c2ccccc12)C(=O)O [phosphoramidon]
HEK cells
  Effect on response to a single BK challenge ([Ca2+]i): did not affect responses to a single BK challenge

## O=C(O)CNC(=O)C(CS)Cc1ccccc1 (centres unmarked) [thiorphan]
HEK cells
  Effect on response to a single BK challenge ([Ca2+]i): did not affect responses to a single BK challenge

## Calcitonin gene-related peptide [CGRP]
[1]; pH 5.5, products CGRP[15–26], CGRP[27–37], CGRP[1–24], CGRP[1–26]
  Bonds hydrolysed by rhECE-1 (major products separated by HPLC): Gly^14-Leu^15, Lys^24-Asp^25, and Asn^26-Phe^27
[1]; peptide 250 μM, rhECE-1 83 or 415 nM, 37°C, 50 mM MES-KOH pH 5.5, 0–720 min, reversed-phase HPLC
  Degradation of peptide by rhECE-1 at endosomal pH 5.5: degraded CGRP in a concentration-dependent manner
[1]; peptide 250 μM, rhECE-1, 37°C, 50 mM Tris-HCl pH 7.4, reversed-phase HPLC
  Degradation of peptide by rhECE-1 at extracellular fluid pH 7.4: minimal
CLR/RAMP1
  Peptide bound to CLR/RAMP1 at endosomal pH 5.5: ~20%
HEK-CLR-RAMP1 cells [4]; CGRP 100 nM 1 h 37°C, 0 h recovery, challenge 30 nM
  Desensitization of CGRP-induced Ca2+ signals by preincubation with agonist: complete desensitization
HEK-CLR-RAMP1 cells [4]; CGRP 100 nM 1 h, wash, 0–6 h recovery, challenge 30 nM
  Resensitization of responses to CGRP in cells with active ECE-1: fully resensitized at 4–6 h recovery
HEK-CLR-RAMP1 cells [4]; after 2 h recovery, mean ± SE
  Resensitization of CGRP-induced Ca2+ signaling, HEK cells expressing CLR/RAMP1 alone (control): 33 ± 2%
HEK-CLR-RAMP1 cells [4]; at 2 h recovery, mean ± SE
  Resensitization of CGRP-induced Ca2+ signaling, cells overexpressing ECE-1c: 75 ± 5%
SK-N-MC cells; CGRP 100 nM 1 h 37°C
  Desensitization of responses to CGRP by preincubation with agonist: completely desensitized
SK-N-MC cells; after 4 h recovery, mean ± SE
  Resensitization of responses to CGRP: 54 ± 5%
[5]
  Effect on constitutive endocytosis of ECE-1c-HSV (cell surface ECE-1c): did not affect this endocytosis

## SCNTATCVTHRLAGLLSRSGGVVKDNFVPTNVGSEAF-NH2
rhECE-1
  cleaved bond: Gly14-Leu15, major; also recorded: Lys24-Asp25, major; also recorded: Asn26-Phe27, major

## angiotensin (AT) I (DRVYIHPFHL; Angiotensin-1; UniProt P01019 25-34, looked up) [ATI]
[1]; [6]
  Degradation of peptide by 83 nM rhECE-1 at pH 5.5 or 7.4: degraded ATI under the same conditions

## angiotensin II (DRVYIHPF; Angiotensin-2; UniProt P01019 25-32, looked up) [ATII]
[1]; [6]
  Degradation of peptide by 83 nM rhECE-1 at pH 5.5 or 7.4: no detectable degradation at up to 480 min

## angiotensin II [ATII]
HEK-AT1AR cells
  Resensitization of ATII-induced Ca2+ signaling at 2 h: 96 ± 3%

Reference: publication PMC2099187 (The Journal of Cell Biology, 2007)
